Screens from PubChem BioAssay.
This excerpt belongs to a sample that is enriched for hits.
MPTP block = blocks calcium-induced mitochondrial swelling | isolated mouse mitochondria, Ca2+ swelling absorbance, 30 min | inhibition, % at 10 µM | 1.4% of 360,000 active | AID 602449;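 active = inhibition of 50% or more, scaled per plate between neutral and stimulator controls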;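 also: 0% = DMSO wells given calcium and 100% = 1 mM EGTA wells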
Lmaj promast = reduces viability of Leishmania major promastigotes | resazurin fluorescence viability | inhibition, % at 10 µM | 9% of 200,000 active; in the data active = inhibition above about 50%;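 also: promastigotes grown with compound for 44 hours at 28 °C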
Lipid droplet = modulators of hepatic lipid droplet formation. AID 1656. 0.4% of 240,000 active. AML12 mouse hepatocytes, oleate lipid droplets, BODIPY imaging. inhibition, % at 6.5 µM;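 active = lipid droplet intensity inhibited by at least 50%, with more than 500 cells counted; inconclusive = wells with under 300 cells, treated as cytotoxic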
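Material – AML12 mouse liver cells · Also added – oleate loading, 100 µM · Compound dosing – 6.5 µM single-point dosing · Times – overnight treatment with compound plus oleate · Measured by – fluorescence imaging, 20x objective, two fields per well · Read-out – percent inhibition of filter-corrected integrated lipid droplet intensity per well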
T cruzi inh = blocks replication of Trypanosoma cruzi. T. cruzi beta-gal in NIH3T3, luminescence, 90 h. inhibition, % (test concentration not listed). 1.4% of 300,000 active. AID 1885;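 active = mean inhibition across valid replicates above about 55%, limit read from the data; inconclusive = mean below that limit but half or more replicates reach it; inactive = mean below it, under half of replicates reach it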;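 also: signal also drops with host cell toxicity which is not excluded here; 0% = plate median of DMSO wells and 100% = zero luminescence signal; higher percent means less beta-gal luminescence so fewer parasites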
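Read-out: Parasite load inhibition, % | Test system: Mouse NIH/3T3 fibroblasts infected with β-gal-expressing T. cruzi Tulahuen C4 | Amount: 5,000 cells/well | Medium: DMEM, 2% fetal bovine serum | Signal: GalScreen β-gal luminescence, detergent lysis, 60 min | Timing: 3 h attach, ≥90 h co-culture | Also added: Tulahuen C4 trypomastigotes, 5000/well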
Redox H2O2 prof = compounds producing H2O2 with reducing agent – biochemical, NIH compound library profiling, artefact control for MLSCN library redox annotation, primary screen; AID 878; activation, % at 10 µM; DTT-dependent redox cycling H2O2, phenol red/HRP absorbance; 100% = 100 µM peroxide control, 0% = buffer; 0.03% of 200,000 active;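 active = activation of at least 50% relative to the plate's high and low controls in the primary single-dose screen; inactive = activation below 50%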;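 also: compound incubated with DTT at 0.8 mM final as the reducing agent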
Numbers without * were called inactive.

CCC1CCc2sc(C(=O)NCC(c3ccc(OC)cc3)N3CCCC3)cc2C1 (stereo unspecified) was read as MPTP block 3 and T cruzi inh 66*.
`N#CC1=C(N)NC(SCC(=O)c2ccccc2)=C(C#N)C12CCCC2` gave MPTP block 19, Lmaj promast 19, Lipid droplet -30, T cruzi inh -8 and Redox H2O2 prof 0.
Screening O=C(Nc1nccs1)c1sc2ccccc2c1Cl returned MPTP block 6, Lmaj promast 0, Lipid droplet 9, T cruzi inh 6 and Redox H2O2 prof -8.
Cc1oc(-c2cc(F)ccc2F)nc1CN(C)Cc1ccc2nccnc2c1 was read as MPTP block -1, Lmaj promast 75*, Lipid droplet 4, T cruzi inh 14 and Redox H2O2 prof 0.
`O=C(CNS(=O)(=O)c1ccc(Br)s1)N1CCC(N2CCCCC2)CC1` gave MPTP block 1, Lmaj promast 78* and Redox H2O2 prof 2.
Screening CC(C)CCN1CCN(Cc2ccoc2)CC1CCO (stereo unspecified) returned MPTP block 2, Lipid droplet 30 and T cruzi inh -1.
For CCCC(=O)NC(c1ccc2c(c1)OCO2)c1cc(Cl)c2cccnc2c1O (stereo unspecified) the results were MPTP block 1, Lmaj promast 99*, Lipid droplet 9, T cruzi inh 56* and Redox H2O2 prof 0.
`CN(c1cccc(NC(=O)c2ccc(C(C)(C)C)cc2)c1)S(C)(=O)=O` gave MPTP block 0, Lmaj promast 17, Lipid droplet -5, T cruzi inh 3 and Redox H2O2 prof -1.
`COc1ccc(NC(=O)Nc2cccc(OC)c2)cc1` gave MPTP block 5, Lmaj promast 8, T cruzi inh 3 and Redox H2O2 prof 0.
For CCC1=Nc2cc(C(=O)NCCCOC)ccc2Sc2ccccc21 the results were MPTP block -1, Lmaj promast 19, Lipid droplet -118, T cruzi inh 56* and Redox H2O2 prof 0.
Screening COC(=O)C1=C(Nc2ccc(C)cc2)C=C(C)C(C(=O)OC)C1c1cccc(OC)c1 (stereo unspecified) returned MPTP block 3, Lmaj promast 45, Lipid droplet -53, T cruzi inh 58* and Redox H2O2 prof 0.
Screening CCOC(=O)Cn1c(=N)n(CCOc2ccc(Br)cc2)c2ccccc21 returned MPTP block 3 and Lipid droplet -1.
For COc1cccc(/C=N/NC(=O)c2nnn(-c3nonc3N)c2C(C)C)c1OCc1ccc(F)cc1 the results were MPTP block -2, Lipid droplet -62 and T cruzi inh 21.
For Cc1[nH]c2ccccc2c1C(=O)CSc1nc2cc(S(=O)(=O)N3CCCCC3)ccc2o1 the results were MPTP block 8, Lmaj promast 55*, T cruzi inh 57* and Redox H2O2 prof 2.
Screening O=C(NC1CCN(Cc2ccccc2)CC1)c1ccccc1OCc1ccccc1Cl returned MPTP block 2, Lipid droplet -19 and T cruzi inh 34.
Screening CCc1ccc(C(C(=O)NC2CCCC2)N(C(=O)/C=C/C(=O)Nc2cc(C)on2)c2ccccc2C)cc1 (stereo unspecified) returned MPTP block 7, Lmaj promast 99*, Lipid droplet -1, T cruzi inh 9 and Redox H2O2 prof 1.
`CCN1CCCC1Cn1cnc2c([nH]c3ccc(C)cc32)c1=O` (stereo unspecified) gave MPTP block 0, Lmaj promast 52*, T cruzi inh 14 and Redox H2O2 prof 5.
Screening CNC(=O)C1Cc2ccccc2CN1S(=O)(=O)c1cccs1 (stereo unspecified) returned MPTP block -1, Lmaj promast 68*, Lipid droplet -3, T cruzi inh -1 and Redox H2O2 prof -1.
`CNc1nc(NCCOc2ccccc2Cl)c2sccc2n1` gave MPTP block 1.
CCOC(=O)/C(=N\Nc1ccc(Cl)cc1)c1csc(Nc2ccccc2)n1 was read as MPTP block 1, Lmaj promast 8, Lipid droplet 29, T cruzi inh 65* and Redox H2O2 prof 1.
COc1ccc(CN2C(=O)c3c(c(C)n(C)c3C)C2C(=O)NC2CCC(C)CC2)cc1 (stereo unspecified) was read as MPTP block 0, Lmaj promast 9, Lipid droplet 19, T cruzi inh 3 and Redox H2O2 prof -1.
`COc1cccc(CC(=O)Nc2ccc3c(c2)CCC3)c1` gave MPTP block 1, Lipid droplet 8 and T cruzi inh -7.
For COc1ccc(NC(=O)CC2C(=O)N(Cc3ccccc3)C(=S)N2CCN2CCOCC2)cc1 (stereo unspecified) the results were MPTP block 1, Lmaj promast 98*, Lipid droplet -5, T cruzi inh 7 and Redox H2O2 prof 0.
Screening COc1cccc(C(C)(O)c2nc(/C=C/c3ccccc3)cs2)c1 (stereo unspecified) returned MPTP block 8.
COCCn1nnnc1C(C(C)C)N(Cc1cccnc1)Cc1ccccc1Cl (stereo unspecified) was read as MPTP block -18, Lmaj promast 66*, Lipid droplet 5, T cruzi inh 29 and Redox H2O2 prof 3.
Screening Cc1c(Cl)c([N+](=O)[O-])nn1CCCC(=O)N(Cc1ccccc1)Cc1ccccc1 returned MPTP block 4, Lmaj promast 4, Lipid droplet -18, T cruzi inh 64* and Redox H2O2 prof 0.
For CC(C)NC(=O)C1CCN(C(=O)c2cc3sccc3n2Cc2ccc(F)cc2)CC1 the results were MPTP block 3, Lmaj promast 13, Lipid droplet 11, T cruzi inh -12 and Redox H2O2 prof 2.
Cc1ccc(C)c(N(CC(=O)NC(C)C)C(=O)CCC(=O)Nc2ccccn2)c1 was read as MPTP block 1, Lipid droplet 2 and T cruzi inh -7.
For CN(C)c1ccc2c(c1)Sc1cc(N(C)C)ccc1N2C(=O)c1ccccc1 the results were MPTP block 1, Lipid droplet 2 and T cruzi inh 60*.
Screening O=C(NC(=S)Nc1ccc(NC(=O)c2ccccc2)cc1)c1ccc(F)cc1 returned MPTP block 1, Lipid droplet -26 and T cruzi inh -7.
Screening Cc1ccc(S(=O)(=O)N2C[C@]3(O)C[C@@H]4C(=O)N(c5ccccc5)C(=O)[C@@H]4C[C@]3(OC(=O)Nc3c(C)noc3C)C2)cc1 returned MPTP block -2.
